The first data set deals with Rattus norvegicus. As to the kind of experiment: Ex vivo induction of NQO1 in Sprague-Dawley rat bladder at 7.5 umol/kg/day, po for 10 days measured on day 11 relative to control. It is filed as functional. Summed up:
(§1)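 Female Sprague-Dawley rats, 6 per group, gavaged with compound at 7.5 µmol/kg/day or soya oil for 10 days and killed on day 11. Bladder homogenized in ice-cold 0.2% Triton X-100 and cleared by centrifugation. NQO1 activity measured by the Ernster method, GST by the Habig method. Reported as treated/control mean ± SEM, ANOVA with Student-Newman-Keuls test.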
Take `Cc1ssc(=S)c1C(=O)O`: the “fold change (FC)” value is 1.1.
As for `Oc1ccc(-c2cc(=S)ss2)cc1`, the “fold change (FC)” value is 1.02.
Same read-out and setting: the result for `CC1CCc2c1ssc2=S` (stereo not given) reads 1.91.
Still for that read-out and setting: the result for `S=c1ssc2c1CCCC2` reads 1.46.
Same read-out and setting: the result for `CCOC(=O)C1Cc2ssc(=S)c2C1` (stereo not given) reads 1.23; that for `O=C(O)c1cssc1=S`, 3.69.
In the case of `CCOC(=O)c1cc(=S)ss1`, the “fold change (FC)” value is on record as 1.13.
On the same count and under the same terms, to `Cc1cc(=S)ss1` belongs 1.23.
On the same count and under the same terms, to `COC(=O)c1c(C)ssc1=S` belongs 1.24; to `CCOC(=O)c1c(N)ssc1=S`, 2.03.
The same measure, in the same setting: to `Cc1c(S)ssc1=S` belongs 1.29; to `S=c1ssc2c1CCCCC2`, 1.2.

Test system in the next data set: not listed separately
As to the kind of experiment: Dissociation constant, pKa of the compound. Format: physicochemical.
On to `O=C(O)c1cssc1=S`, for which the pKa was 2.8.

For another data set, the system named is Rattus norvegicus. Kind of data set: Ex vivo induction of GST in Sprague-Dawley rat bladder at 7.5 umol/kg/day, po for 10 days measured on day 11 relative to control. It is filed as functional. A digest of the protocol: as §1
Regarding `Cc1ssc(=S)c1C(=O)O`, the “fold change (FC)” value was 0.99.
On the same count and under the same terms, to `Oc1ccc(-c2cc(=S)ss2)cc1` belongs 0.95; to `CC1CCc2c1ssc2=S` (stereo not given), 1.3.
Consider `S=c1ssc2c1CCCC2`, for which the “fold change (FC)” value came to 1.05.
For the molecule `CCOC(=O)C1Cc2ssc(=S)c2C1` (stereo not given), the “fold change (FC)” value is 1.11.
On the same count and under the same terms, the result for `O=C(O)c1cssc1=S` reads 2.11; that for `CCOC(=O)c1cc(=S)ss1`, 1.09.
On the same count and under the same terms, the result for `Cc1cc(=S)ss1` reads 1.08; that for `COC(=O)c1c(C)ssc1=S`, 1.24.
The same measure, in the same setting: to `CCOC(=O)c1c(N)ssc1=S` belongs 1.25.
In the case of `Cc1c(S)ssc1=S`, the “fold change (FC)” value was determined as 1.08.
As for `S=c1ssc2c1CCCCC2`, the “fold change (FC)” value turned out to be 1.14.

The pKa is the negative logarithm of the acid dissociation constant. A lower pKa goes with a stronger acid or weaker base.

The values above are taken from ChEMBL document CHEMBL1177701, “Synthesis, biological evaluation, and structure-activity relationships of dithiolethiones as inducers of cytoprotective phase 2 enzymes” (J Med Chem, 2010).
